Tests used:
[1] = biological target: Protein kinase C epsilon type (Homo sapiens) (UniProt Q02156); assay: Inhibition of PKCE at 1 uM in presence of 10 uM ATP by Select Screen kinase assay relative to untreated control
[2] = biological target: Serine/threonine-protein kinase D3 (Homo sapiens) (UniProt O94806); assay: Inhibition of PRKCN at 1 uM in presence of 10 uM ATP by Select Screen kinase assay relative to untreated control
[3] = biological target: cGMP-dependent protein kinase 2 (Homo sapiens) (UniProt Q13237); assay: Inhibition of PRKG2 at 1 uM in presence of 10 uM ATP by Select Screen kinase assay relative to untreated control
[4] = test system: Proto-oncogene tyrosine-protein kinase receptor Ret (Homo sapiens), P07949 [Y791F]; assay: Inhibition of RET Y791F mutant at 1 uM in presence of 10 uM ATP by Select Screen kinase assay relative to untreated control
In short: (§1)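 Profiling panel of 220 purified kinases (SelectScreen), each compound tested at 1 μM. Read-out is percent inhibition of kinase activity.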

[5] = test system: Tyrosine-protein kinase ABL1 (Homo sapiens), P00519 [G250E]; assay: Inhibition of ABL1 G250E mutant at 1 uM in presence of 10 uM ATP by Select Screen kinase assay relative to untreated control
In short: (§2)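 Single-point screen at 1 μM against a panel of 220 purified kinases, run by Invitrogen staff as a SelectScreen profiling service. Read-out is percent inhibition of kinase activity.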

[6] = biological target: RAC-beta serine/threonine-protein kinase (Homo sapiens) (UniProt P31751); assay: Inhibition of AKT2 at 1 uM in presence of 10 uM ATP by Select Screen kinase assay relative to untreated control; in short: as §2
RAC-beta serine/threonine-protein kinase (Homo sapiens), sequence (P31751 whole entry): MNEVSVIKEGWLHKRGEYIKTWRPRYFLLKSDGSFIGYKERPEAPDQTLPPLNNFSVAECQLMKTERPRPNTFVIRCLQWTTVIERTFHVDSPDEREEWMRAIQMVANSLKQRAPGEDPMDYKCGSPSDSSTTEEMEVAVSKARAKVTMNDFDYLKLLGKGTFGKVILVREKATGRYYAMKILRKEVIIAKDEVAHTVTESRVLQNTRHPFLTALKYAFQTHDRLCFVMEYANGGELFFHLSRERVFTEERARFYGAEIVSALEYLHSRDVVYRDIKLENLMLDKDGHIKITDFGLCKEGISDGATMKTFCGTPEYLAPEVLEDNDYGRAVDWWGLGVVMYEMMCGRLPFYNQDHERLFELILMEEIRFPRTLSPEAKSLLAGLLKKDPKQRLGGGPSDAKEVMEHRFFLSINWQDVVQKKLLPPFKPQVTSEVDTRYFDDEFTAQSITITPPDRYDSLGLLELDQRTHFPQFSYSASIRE

[7] = biological target: Tyrosine-protein kinase BTK (Homo sapiens) (UniProt Q06187); assay: Inhibition of BTK at 1 uM in presence of 10 uM ATP by Select Screen kinase assay relative to untreated control; in short: as §2
[8] = biological target: Rho-associated protein kinase 2 (Homo sapiens) (UniProt O75116); assay: Inhibition of ROCK2 at 1 uM in presence of 10 uM ATP by Select Screen kinase assay relative to untreated control; in short: as §1
[9] = biological target: Ribosomal protein S6 kinase alpha-1 (Homo sapiens) (UniProt Q15418); assay: Inhibition of RPS6KA1 at 1 uM in presence of 100 uM ATP by Select Screen kinase assay relative to untreated control
[10] = biological target: Ribosomal protein S6 kinase beta-1 (Homo sapiens, UniProt P23443); assay: Inhibition of RPS6KB1 at 1 uM in presence of 10 uM ATP by Select Screen kinase assay relative to untreated control
Ribosomal protein S6 kinase beta-1, sequence (P23443 whole entry, looked up): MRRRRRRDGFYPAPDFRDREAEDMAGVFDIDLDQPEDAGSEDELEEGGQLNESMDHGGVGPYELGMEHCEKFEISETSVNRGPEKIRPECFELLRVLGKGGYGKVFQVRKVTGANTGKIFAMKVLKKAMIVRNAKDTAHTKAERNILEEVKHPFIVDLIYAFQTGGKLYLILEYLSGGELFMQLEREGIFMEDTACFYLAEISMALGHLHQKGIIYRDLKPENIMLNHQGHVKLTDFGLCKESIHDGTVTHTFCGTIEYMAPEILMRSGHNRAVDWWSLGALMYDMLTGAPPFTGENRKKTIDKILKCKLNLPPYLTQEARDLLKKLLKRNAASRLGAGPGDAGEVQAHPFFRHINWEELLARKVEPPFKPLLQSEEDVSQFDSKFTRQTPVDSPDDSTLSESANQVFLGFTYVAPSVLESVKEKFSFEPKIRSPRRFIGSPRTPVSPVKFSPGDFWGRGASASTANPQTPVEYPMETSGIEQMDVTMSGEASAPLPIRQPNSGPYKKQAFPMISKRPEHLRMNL

[11] = biological target: Serine/threonine-protein kinase Sgk1 (Homo sapiens) (UniProt O00141); assay: Inhibition of SGK at 1 uM in presence of 10 uM ATP by Select Screen kinase assay relative to untreated control
Serine/threonine-protein kinase Sgk1 (Homo sapiens), sequence (O00141 whole entry): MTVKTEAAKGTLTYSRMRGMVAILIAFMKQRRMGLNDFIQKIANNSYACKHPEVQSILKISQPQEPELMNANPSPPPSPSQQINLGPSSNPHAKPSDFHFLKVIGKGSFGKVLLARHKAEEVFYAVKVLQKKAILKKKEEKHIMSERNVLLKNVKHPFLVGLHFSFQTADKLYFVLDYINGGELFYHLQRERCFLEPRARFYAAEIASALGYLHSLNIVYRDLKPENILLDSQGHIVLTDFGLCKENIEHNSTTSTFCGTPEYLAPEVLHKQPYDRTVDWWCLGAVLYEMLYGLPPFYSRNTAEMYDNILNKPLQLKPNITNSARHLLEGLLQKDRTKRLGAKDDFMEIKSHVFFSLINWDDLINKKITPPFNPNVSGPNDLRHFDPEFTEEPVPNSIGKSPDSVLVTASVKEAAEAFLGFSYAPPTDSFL

[12] = biological target: SRSF protein kinase 3 (Homo sapiens) (UniProt Q9UPE1); assay: Inhibition of STK23 at 1 uM in presence of 10 uM ATP by Select Screen kinase assay relative to untreated control
In short: (§3)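 Commercial SelectScreen profiling panel of 220 purified kinases. Each kinase was tested at a single inhibitor concentration of 1 μM, and activity was expressed as percent inhibition.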

[13] = biological target: Aurora kinase A (Homo sapiens) (UniProt O14965); assay: Inhibition of STK6 at 1 uM in presence of 10 uM ATP by Select Screen kinase assay relative to untreated control; in short: as §3
[14] = biological target: Serine/threonine-protein kinase MRCK alpha (Homo sapiens) (UniProt Q5VT25); assay: Inhibition of CDC42 binding protein alpha at 1 uM in presence of 10 uM ATP by Select Screen kinase assay relative to untreated control; in short: as §2
[15] = biological target: Serine/threonine-protein kinase Chk1 (Homo sapiens) (UniProt O14757); assay: Inhibition of CHEK1 at 1 uM in presence of 10 uM ATP by Select Screen kinase assay relative to untreated control; in short: as §2
[16] = biological target: Dual specificity protein kinase CLK1 (Homo sapiens) (UniProt P49759); assay: Inhibition of CLK1 at 1 uM in presence of 100 uM ATP by Select Screen kinase assay relative to untreated control
Dual specificity protein kinase CLK1 (Homo sapiens), sequence (P49759 whole entry, looked up): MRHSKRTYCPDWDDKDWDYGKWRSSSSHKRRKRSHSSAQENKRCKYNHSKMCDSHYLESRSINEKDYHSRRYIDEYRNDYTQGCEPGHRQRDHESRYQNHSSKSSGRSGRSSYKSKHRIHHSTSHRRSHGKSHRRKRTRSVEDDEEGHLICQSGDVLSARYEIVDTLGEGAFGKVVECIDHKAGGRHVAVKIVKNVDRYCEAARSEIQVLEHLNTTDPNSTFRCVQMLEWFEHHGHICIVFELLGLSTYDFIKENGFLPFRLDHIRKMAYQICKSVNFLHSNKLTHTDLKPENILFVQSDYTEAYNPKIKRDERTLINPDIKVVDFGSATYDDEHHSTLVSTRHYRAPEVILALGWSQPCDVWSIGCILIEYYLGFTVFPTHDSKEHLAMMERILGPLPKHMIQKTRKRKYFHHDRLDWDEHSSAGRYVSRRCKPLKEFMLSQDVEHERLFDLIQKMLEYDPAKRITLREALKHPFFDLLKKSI
In short: (§4)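 Part of a 220-kinase panel of purified kinases, each tested with compound at 1 μM. Percent inhibition was measured in the Invitrogen SelectScreen profiling assay.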

[17] = biological target: Dual specificity protein kinase CLK2 (Homo sapiens) (UniProt P49760); assay: Inhibition of CLK2 at 1 uM in presence of 10 uM ATP by Select Screen kinase assay relative to untreated control; in short: as §4
[18] = biological target: Dual specificity protein kinase CLK3 (Homo sapiens) (UniProt P49761); assay: Inhibition of CLK3 at 1 uM in presence of 100 uM ATP by Select Screen kinase assay relative to untreated control; in short: as §4
[19] = biological target: Casein kinase II subunit alpha' (Homo sapiens) (UniProt P19784); assay: Inhibition of CSNK2A2 at 1 uM in presence of 10 uM ATP by Select Screen kinase assay relative to untreated control; in short: as §4
[20] = biological target: Death-associated protein kinase 3 (Homo sapiens) (UniProt O43293); assay: Inhibition of DAPK3 at 1 uM in presence of 10 uM ATP by Select Screen kinase assay relative to untreated control; in short: as §4
[21] = biological target: Dual specificity tyrosine-phosphorylation-regulated kinase 1B (Homo sapiens) (UniProt Q9Y463); assay: Inhibition of DYRK1B at 1 uM in presence of 10 uM ATP by Select Screen kinase assay relative to untreated control; in short: as §4
[22] = test system: Receptor-type tyrosine-protein kinase FLT3 (Homo sapiens), P36888 [D835Y]; assay: Inhibition of FLT3 D835Y mutant at 1 uM in presence of 10 uM ATP by Select Screen kinase assay relative to untreated control; in short: as §4
[23] = biological target: Tyrosine-protein kinase JAK2 (Homo sapiens) (UniProt O60674); assay: Inhibition of JAK2 JH1 JH2 domain at 1 uM in presence of 100 uM ATP by Select Screen kinase assay relative to untreated control
Tyrosine-protein kinase JAK2 (Homo sapiens), sequence (O60674 whole entry, the tested form may be a part): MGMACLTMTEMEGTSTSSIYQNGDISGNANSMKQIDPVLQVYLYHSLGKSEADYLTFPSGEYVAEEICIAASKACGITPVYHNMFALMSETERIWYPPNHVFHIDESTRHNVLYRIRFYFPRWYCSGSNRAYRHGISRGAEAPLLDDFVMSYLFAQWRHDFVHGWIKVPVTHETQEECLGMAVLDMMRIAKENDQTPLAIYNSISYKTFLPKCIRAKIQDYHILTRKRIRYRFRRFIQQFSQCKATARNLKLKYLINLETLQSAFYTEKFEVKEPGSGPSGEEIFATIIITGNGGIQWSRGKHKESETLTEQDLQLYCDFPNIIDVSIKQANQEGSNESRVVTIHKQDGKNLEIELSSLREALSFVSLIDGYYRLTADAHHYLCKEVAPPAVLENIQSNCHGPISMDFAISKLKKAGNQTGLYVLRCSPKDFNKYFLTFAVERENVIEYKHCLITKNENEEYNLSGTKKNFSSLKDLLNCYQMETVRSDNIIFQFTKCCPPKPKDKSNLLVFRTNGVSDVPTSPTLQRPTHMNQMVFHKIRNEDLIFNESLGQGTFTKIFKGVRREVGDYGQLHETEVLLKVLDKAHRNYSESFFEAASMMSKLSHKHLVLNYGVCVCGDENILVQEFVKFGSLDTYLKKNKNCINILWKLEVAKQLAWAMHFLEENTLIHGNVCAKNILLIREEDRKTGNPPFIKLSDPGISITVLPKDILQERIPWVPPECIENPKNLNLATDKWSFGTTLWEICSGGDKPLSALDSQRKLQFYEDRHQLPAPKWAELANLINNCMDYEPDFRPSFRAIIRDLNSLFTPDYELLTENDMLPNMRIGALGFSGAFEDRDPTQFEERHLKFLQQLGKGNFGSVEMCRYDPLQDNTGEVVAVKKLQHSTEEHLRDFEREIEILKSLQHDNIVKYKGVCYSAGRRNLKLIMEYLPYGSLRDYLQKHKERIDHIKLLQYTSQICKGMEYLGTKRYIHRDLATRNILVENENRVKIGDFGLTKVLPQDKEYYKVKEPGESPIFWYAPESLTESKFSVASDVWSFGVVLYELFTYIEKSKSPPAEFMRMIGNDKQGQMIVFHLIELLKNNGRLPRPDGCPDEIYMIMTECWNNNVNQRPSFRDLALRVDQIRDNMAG
In short: (§5)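 Single-concentration profiling at 1 μM against a panel of 220 purified kinases, run as an outsourced SelectScreen kinase profiling service. Activity is expressed as percent inhibition.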

[24] = test system: Tyrosine-protein kinase JAK2 (Homo sapiens), O60674 [V617F]; assay: Inhibition of JAK2 JH1 JH2 domain V617F mutant at 1 uM in presence of 10 uM ATP by Select Screen kinase assay relative to untreated control
Tyrosine-protein kinase JAK2 (Homo sapiens), O60674 [V617F], sequence (O60674 whole entry V617F, the tested form may be a part): as the sequence (O60674 whole entry, the tested form may be a part) above, with V617F counted along it

[25] = biological target: Mast/stem cell growth factor receptor Kit (Homo sapiens) (UniProt P10721); assay: Inhibition of KIT at 1 uM in presence of 100 uM ATP by Select Screen kinase assay relative to untreated control; in short: as §5
Mast/stem cell growth factor receptor Kit (Homo sapiens), sequence (P10721 whole entry): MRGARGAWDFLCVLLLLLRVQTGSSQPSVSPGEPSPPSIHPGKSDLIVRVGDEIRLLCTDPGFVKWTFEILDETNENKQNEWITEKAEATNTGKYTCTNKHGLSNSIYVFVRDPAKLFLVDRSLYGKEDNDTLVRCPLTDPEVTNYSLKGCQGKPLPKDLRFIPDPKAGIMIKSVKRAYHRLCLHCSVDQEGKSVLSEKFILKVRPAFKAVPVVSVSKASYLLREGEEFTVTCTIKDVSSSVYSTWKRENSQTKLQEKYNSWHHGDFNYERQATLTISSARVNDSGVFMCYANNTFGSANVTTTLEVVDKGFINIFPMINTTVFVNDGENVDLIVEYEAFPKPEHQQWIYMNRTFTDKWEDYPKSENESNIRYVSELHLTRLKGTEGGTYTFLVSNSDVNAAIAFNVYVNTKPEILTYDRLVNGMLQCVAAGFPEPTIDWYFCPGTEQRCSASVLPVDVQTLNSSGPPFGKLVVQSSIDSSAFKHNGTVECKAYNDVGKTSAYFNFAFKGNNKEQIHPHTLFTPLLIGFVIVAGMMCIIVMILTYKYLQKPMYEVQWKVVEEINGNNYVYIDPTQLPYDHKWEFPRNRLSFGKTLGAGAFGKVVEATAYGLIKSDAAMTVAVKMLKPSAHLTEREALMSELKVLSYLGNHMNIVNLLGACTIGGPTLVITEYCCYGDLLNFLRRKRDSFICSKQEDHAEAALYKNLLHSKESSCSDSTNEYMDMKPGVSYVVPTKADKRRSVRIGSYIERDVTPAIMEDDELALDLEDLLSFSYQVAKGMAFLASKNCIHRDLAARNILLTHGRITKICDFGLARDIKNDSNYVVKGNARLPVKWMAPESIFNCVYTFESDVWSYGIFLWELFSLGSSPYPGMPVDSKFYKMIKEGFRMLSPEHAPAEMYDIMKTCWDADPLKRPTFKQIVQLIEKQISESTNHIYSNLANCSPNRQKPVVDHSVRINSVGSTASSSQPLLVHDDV

[26] = biological target: Serine/threonine-protein kinase Nek2 (Homo sapiens) (UniProt P51955); assay: Inhibition of NEK2 at 1 uM in presence of 10 uM ATP by Select Screen kinase assay relative to untreated control
[27] = biological target: Serine/threonine-protein kinase PAK 4 (Homo sapiens) (UniProt O96013); assay: Inhibition of PAK4 at 1 uM in presence of 10 uM ATP by Select Screen kinase assay relative to untreated control

Serine/threonine-protein kinase D3 (Homo sapiens), sequence (O94806 whole entry): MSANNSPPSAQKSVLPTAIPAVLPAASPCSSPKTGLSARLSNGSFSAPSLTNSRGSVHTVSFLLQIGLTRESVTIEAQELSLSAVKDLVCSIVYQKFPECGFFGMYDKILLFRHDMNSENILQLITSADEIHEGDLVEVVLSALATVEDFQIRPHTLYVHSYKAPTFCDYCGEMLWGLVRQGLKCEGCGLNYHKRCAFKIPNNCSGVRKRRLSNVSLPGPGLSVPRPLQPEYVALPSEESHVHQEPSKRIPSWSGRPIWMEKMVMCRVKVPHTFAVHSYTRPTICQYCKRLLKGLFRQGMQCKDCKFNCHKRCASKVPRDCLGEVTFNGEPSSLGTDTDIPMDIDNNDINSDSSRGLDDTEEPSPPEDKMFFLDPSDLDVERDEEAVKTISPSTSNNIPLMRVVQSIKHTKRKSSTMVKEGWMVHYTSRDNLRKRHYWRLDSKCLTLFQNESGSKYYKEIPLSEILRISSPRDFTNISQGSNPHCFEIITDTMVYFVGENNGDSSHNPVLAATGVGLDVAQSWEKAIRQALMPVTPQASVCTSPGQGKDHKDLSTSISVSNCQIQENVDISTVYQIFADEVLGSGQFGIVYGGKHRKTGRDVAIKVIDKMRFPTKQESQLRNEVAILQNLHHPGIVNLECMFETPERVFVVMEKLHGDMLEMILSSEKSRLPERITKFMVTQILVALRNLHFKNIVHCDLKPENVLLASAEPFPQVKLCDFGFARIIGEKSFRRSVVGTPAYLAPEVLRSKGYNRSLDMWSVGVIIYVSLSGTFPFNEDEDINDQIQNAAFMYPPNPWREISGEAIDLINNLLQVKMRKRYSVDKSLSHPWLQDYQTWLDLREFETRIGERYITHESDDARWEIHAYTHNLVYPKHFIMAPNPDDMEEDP

| Compound | inhibition [1] | inhibition [2] | inhibition [3] | inhibition [4] | inhibition [5] | inhibition [6] | inhibition [7] | inhibition [8] | inhibition [9] | inhibition [10] | inhibition [11] | inhibition [12] | inhibition [13] | inhibition [14] | inhibition [15] | inhibition [16] | inhibition [17] | inhibition [18] | inhibition [19] | inhibition [20] | other results |
| --- | --- | --- | --- | --- | --- | --- | --- | --- | --- | --- | --- | --- | --- | --- | --- | --- | --- | --- | --- | --- | --- |
| COc1ccccc1N1CCN(c2ncnc3[nH]nc(Br)c23)CC1 | 13% | 18% | 92% | 48% | 7% | 12% | 11% | 2% | 63% | 80% | 13% | 3% | 22% | -3% | 19% | 74% | 85% | 32% | 27% | 14% | inhibition [21]: 43%; inhibition [22]: 71%; inhibition [23]: 0%; inhibition [24]: -3%; inhibition [25]: -7%; inhibition [26]: 21%; inhibition [27]: 9% |
| O=C(NCCCNc1nc(Nc2cccc(NC(=O)N3CCCC3)c2)ncc1I)c1cccs1 | 47% | 83% | 29% | 91% | 18% | 9% | 23% | 72% | 42% | 29% | 53% | 6% | 97% | 19% | 75% | 30% | 70% | 8% | 26% | 13% | inhibition [21]: 26%; inhibition [22]: 100%; inhibition [23]: 97%; inhibition [24]: 105%; inhibition [25]: 13%; inhibition [26]: 33%; inhibition [27]: 42% |
